Publication PMC7379967 (The Febs Journal, 2018)

Target: human neutrophil proMMP‐9 (Homo sapiens, UniProt P14780)
Type: biochemical
Conditions: zymography
Procedure, shortened: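 Neutrophil proMMP-9 was incubated with recombinant human MMP-3 catalytic domain (enzyme/substrate 1/20), either alone or with galectin-3 (proMMP-9/galectin-3 1/10). Samples were taken at 0, 0.16, 0.5, 1, 2 and 3 h. Galectins were expressed in E. coli BL21-AI and affinity-purified on α-lactose agarose. Conversion to active MMP-9 was read by gelatin zymography, with recombinant proMMP-9 standard loaded as a reference.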

Chain of human neutrophil proMMP‐9 (P14780 20-707 limits assumed): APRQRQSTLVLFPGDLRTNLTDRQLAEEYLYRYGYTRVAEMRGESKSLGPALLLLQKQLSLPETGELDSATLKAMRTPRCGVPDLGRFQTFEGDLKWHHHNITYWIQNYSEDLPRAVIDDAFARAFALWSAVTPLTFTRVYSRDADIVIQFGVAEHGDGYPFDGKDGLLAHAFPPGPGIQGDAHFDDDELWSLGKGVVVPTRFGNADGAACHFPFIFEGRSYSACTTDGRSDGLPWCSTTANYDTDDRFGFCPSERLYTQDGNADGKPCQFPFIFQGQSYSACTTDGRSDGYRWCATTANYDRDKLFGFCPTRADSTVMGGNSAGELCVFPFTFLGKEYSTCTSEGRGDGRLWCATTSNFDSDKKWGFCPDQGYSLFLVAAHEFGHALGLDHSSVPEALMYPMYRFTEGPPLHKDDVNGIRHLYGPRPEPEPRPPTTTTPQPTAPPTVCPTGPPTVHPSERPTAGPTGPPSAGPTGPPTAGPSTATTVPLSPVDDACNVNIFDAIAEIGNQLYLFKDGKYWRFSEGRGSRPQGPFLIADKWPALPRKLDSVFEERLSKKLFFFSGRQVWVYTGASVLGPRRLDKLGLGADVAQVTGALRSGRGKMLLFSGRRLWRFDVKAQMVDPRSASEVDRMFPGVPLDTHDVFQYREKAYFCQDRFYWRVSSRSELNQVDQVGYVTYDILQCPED

galectin‐3: human galectin‐3 (Met1‐Ile250) fused to C‐terminal tag SG(H)6SC, expressed in E. coli
effect on stepwise activation of neutrophil proMMP‐9 by MMP‐3 (cdMMP‐3 1/20, proMMP‐9/galectin‐3 1/10, 0-3 h, Fig. 9A): reduced | effect on activation of neutrophil proMMP‐9 by MMP‐3, overnight incubation (overnight, proMMP‐9/galectin‐3 1/10, Fig. 9B): prevented activation by MMP‐3
